Laboratory results published in ChEMBL document CHEMBL4020842, “Discovery of N1-(4-((7-Cyclopentyl-6-(dimethylcarbamoyl)-7 H-pyrrolo[2,3- d]pyrimidin-2-yl)amino)phenyl)- N8-hydroxyoctanediamide as a Novel Inhibitor Targeting Cyclin-dependent Kinase 4/9 (CDK4/9) and Histone Deacetlyase1 (HDAC1) against Malignant Cancer” (J Med Chem, 2018).
The source made the active and inactive calls. The calls are words filed in the database; no cut-off is given here.

Columns and labels:
T47D = assay: Induction of apoptosis in human T47D cells assessed as late apoptotic cells at 5 uM after 48 hrs by annexin V-FITC/propidium iodide staining based flow cytometry (reference value: 6.16%); type: functional
Histone deacetylase 1 [1] = target: T1, Histone deacetylase 1 (Homo sapiens, UniProt Q13547); assay: Inhibition of HDAC1 in human T47D cells assessed as increase in p53 phosphorylation at Ser15 residue at 1 to 5 uM after 48 hrs by Western blot method; type: cell-based
[2] = target: CDK4/Cyclin D3 (Homo sapiens) (UniProt P11802+P30281); assay: Inhibition of recombinant human full length N-terminal GST-tagged CDK4/Cyclin-D3 co-expressed in baculovirus infected sf21 cells at 1 uM using Rb substrate in presence of [gamma33P]ATP after 10 mins by scintillation counting method relative to control
MDA-MB-231 [3] = assay: Induction of apoptosis in human MDA-MB-231 cells assessed as live cells at 5 uM after 48 hrs by annexin V-FITC/propidium iodide staining based flow cytometry (reference value: 98.1%); type: functional
Hep 3B2 [4] = assay: Induction of apoptosis in human Hep3B cells assessed as late apoptotic cells at 10 uM after 48 hrs by annexin V-FITC/propidium iodide staining based flow cytometry (reference value: 5.25%); type: functional
MDA-MB-231 [5] = assay: Induction of apoptosis in human MDA-MB-231 cells assessed as live cells at 10 uM after 48 hrs by annexin V-FITC/propidium iodide staining based flow cytometry (reference value: 98.1%); type: functional
Histone deacetylase 1 [6] = target: T1, Histone deacetylase 1; assay: Potency index, ratio of vorinostat IC50 to compound IC50 for HDAC1 (unknown origin)
MDA-MB-231 [7] = assay: Induction of apoptosis in human MDA-MB-231 cells assessed as necrotic cells at 5 uM after 48 hrs by annexin V-FITC/propidium iodide staining based flow cytometry (reference value: […]); type: functional
[8] = target: CDK2/Cyclin A2 (Homo sapiens) (UniProt P24941+P20248); assay: Inhibition of recombinant human full length C-terminal 6His-tagged CDK2/N-terminal GST-tagged Cyclin-A co-expressed in baculovirus infected sf21 cells at 1 uM relative to control
Hep 3B2 [9] = assay: Induction of apoptosis in human Hep3B cells assessed as late apoptotic cells at 1 uM after 48 hrs by annexin V-FITC/propidium iodide staining based flow cytometry (reference value: 5.25%); type: functional
[10] = target: Cyclin-dependent kinase 5/CDK5 activator 1 (Homo sapiens) (UniProt Q00535+Q15078); assay: Inhibition of recombinant human full length N-terminal 6His-tagged CDK5/N-terminal GST-tagged p25 co-expressed in baculovirus infected sf21 cells at 1 uM using histone H1 substrate in presence of [gamma33P]ATP after 10 mins by scintillation counting method relative to control
Hep 3B2 [11] = assay: Induction of apoptosis in human Hep3B cells assessed as late apoptotic cells at 5 uM after 48 hrs by annexin V-FITC/propidium iodide staining based flow cytometry (reference value: 5.25%); type: functional
MDA-MB-231 [12] = assay: Induction of apoptosis in human MDA-MB-231 cells assessed as reduction in Bcl2 protein expression after 48 hrs by Western blot method; type: functional, cell-based
Procedure, shortened: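 Cells were treated with or without test agent, alongside a control, for 48h. They were then lysed and analysed by Western blot for Bcl-2 protein and cleaved caspase 3.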

MDA-MB-231 [13] = assay: Induction of apoptosis in human MDA-MB-231 cells assessed as live cells at 1 uM after 48 hrs by annexin V-FITC/propidium iodide staining based flow cytometry (reference value: 98.1%); type: functional
CDK4/CDK9 (Homo sapiens) = CDK4/CDK9 (Homo sapiens) (UniProt P11802+P50750); assay: Inhibition of CDK4/CDK9 in human T47D cells assessed as reduction in Rb phosphorylation at Ser807/811 residues at 1 uM after 48 hrs by Western blot method; type: cell-based
Chain of CDK4/CDK9 (Homo sapiens) (P11802 whole entry, looked up): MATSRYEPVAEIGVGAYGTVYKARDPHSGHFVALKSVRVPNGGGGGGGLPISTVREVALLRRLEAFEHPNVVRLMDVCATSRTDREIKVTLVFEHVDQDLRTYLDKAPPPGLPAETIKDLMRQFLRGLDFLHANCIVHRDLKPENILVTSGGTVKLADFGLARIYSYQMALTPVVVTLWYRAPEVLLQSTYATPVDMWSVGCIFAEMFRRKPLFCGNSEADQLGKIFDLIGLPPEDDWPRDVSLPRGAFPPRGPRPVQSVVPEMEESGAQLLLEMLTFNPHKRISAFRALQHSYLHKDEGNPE
Chain of CDK4/CDK9 (Homo sapiens) (P50750 whole entry, looked up): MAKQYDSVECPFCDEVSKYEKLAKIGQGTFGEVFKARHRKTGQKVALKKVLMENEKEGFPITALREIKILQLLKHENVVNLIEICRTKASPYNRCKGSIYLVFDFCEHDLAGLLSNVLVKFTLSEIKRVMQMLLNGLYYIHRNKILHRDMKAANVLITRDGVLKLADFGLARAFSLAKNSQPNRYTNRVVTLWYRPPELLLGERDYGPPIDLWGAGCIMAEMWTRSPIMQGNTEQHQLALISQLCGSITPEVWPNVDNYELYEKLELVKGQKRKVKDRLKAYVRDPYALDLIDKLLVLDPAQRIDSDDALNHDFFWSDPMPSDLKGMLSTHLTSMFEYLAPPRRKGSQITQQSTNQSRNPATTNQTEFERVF

T1 sequence (Q13547 whole entry): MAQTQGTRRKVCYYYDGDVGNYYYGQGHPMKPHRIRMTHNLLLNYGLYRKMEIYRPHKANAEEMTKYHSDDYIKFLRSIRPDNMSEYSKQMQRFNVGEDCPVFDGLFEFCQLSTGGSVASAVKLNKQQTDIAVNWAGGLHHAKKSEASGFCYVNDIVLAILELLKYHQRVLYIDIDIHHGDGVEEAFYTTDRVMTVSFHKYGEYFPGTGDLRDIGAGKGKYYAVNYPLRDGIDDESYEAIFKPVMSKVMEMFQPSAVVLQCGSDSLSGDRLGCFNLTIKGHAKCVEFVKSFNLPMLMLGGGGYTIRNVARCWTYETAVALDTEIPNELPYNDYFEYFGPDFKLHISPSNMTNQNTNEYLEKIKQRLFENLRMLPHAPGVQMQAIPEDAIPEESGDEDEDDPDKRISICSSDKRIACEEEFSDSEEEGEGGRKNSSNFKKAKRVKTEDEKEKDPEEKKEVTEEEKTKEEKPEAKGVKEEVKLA
Chain of Cyclin-dependent kinase 5/CDK5 activator 1 (Homo sapiens) (Q00535 whole entry): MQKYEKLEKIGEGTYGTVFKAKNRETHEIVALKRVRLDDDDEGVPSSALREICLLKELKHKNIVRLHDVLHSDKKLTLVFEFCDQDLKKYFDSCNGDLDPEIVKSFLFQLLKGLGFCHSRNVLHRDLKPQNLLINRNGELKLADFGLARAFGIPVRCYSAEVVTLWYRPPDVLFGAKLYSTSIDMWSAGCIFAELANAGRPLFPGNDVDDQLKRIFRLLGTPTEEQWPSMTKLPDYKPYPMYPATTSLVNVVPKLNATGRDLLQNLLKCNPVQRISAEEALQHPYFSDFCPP
Chain of Cyclin-dependent kinase 5/CDK5 activator 1 (Homo sapiens) (Q15078 99-307 partner limits assumed): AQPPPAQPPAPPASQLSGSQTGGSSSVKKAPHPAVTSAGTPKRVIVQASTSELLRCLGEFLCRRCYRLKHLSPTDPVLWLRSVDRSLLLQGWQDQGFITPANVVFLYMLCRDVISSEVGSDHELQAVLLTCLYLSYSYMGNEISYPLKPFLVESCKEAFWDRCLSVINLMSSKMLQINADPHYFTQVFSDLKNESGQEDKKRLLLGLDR

inhibition (Histone deacetylase 1 [1]): Active | inhibition [2]: 101% | Ratio IC50 (Histone deacetylase 1 [6]): > 10 | inhibition [8]: 71% | inhibition [10]: 78% | inhibition (CDK4/CDK9 (Homo sapiens)): Active
SMILES: CN(C)C(=O)c1cc2cnc(Nc3ccc(NC(=O)CCCCCCC(=O)NO)cc3)nc2n1C1CCCC1
Activity (T47D): 8.44% | Activity (MDA-MB-231 [3]): 90.3% | Activity (Hep 3B2 [4]): 15% | Activity (MDA-MB-231 [5]): 87.1% | Activity (MDA-MB-231 [7]): 1.36% | Activity (Hep 3B2 [9]): 7.09% | Activity (Hep 3B2 [11]): 10.4% | Activity (MDA-MB-231 [12]): Active | Activity (MDA-MB-231 [13]): 95.6%
